Source: ChEMBL document CHEMBL5385967, “Nitrogen-containing andrographolide derivatives with multidrug resistance reversal effects in cancer cells” (RSC Med Chem, 2024)
pIC50: −log10 of the molar value.

Legend:
L5178Y [1] = assay: Antiproliferative activity against mouse L5178Y cells assessed as reduction in cell viability incubated for 72 hrs by MTT assay; format: functional, cell-based
Outline: (§1)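 Parental L5178Y or human ABCB1-transfected L5178Y MDR subline kept under 60 ng mL−1 colchicine selection; McCoy's 5A, 10% heat-inactivated horse serum, 37 °C. 6 × 10^3 cells/well exposed to 2-fold serial dilutions from 100 μM for 72 h. MTT 4 h, SDS overnight, OD 540/630 nm. Triplicate; IC50 from curve fitting, mean ± SD.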

[2] = molecular target: T1, ATP-dependent translocase ABCB1 (Homo sapiens, UniProt P08183); assay: Modulation of human P-gp transfected in mouse L5178Y cells assessed as change in Rhodamine-123 efflux by measuring fluorescence activity ratio at 2 uM pretreated for 10 mins followed by Rhodamine-123 challenge for 20 mins by flow cytometry relative to parental mouse L5178Y cells; format: cell-based; conditions: 0.5 h, time 30 min
T1 sequence (P08183 whole entry): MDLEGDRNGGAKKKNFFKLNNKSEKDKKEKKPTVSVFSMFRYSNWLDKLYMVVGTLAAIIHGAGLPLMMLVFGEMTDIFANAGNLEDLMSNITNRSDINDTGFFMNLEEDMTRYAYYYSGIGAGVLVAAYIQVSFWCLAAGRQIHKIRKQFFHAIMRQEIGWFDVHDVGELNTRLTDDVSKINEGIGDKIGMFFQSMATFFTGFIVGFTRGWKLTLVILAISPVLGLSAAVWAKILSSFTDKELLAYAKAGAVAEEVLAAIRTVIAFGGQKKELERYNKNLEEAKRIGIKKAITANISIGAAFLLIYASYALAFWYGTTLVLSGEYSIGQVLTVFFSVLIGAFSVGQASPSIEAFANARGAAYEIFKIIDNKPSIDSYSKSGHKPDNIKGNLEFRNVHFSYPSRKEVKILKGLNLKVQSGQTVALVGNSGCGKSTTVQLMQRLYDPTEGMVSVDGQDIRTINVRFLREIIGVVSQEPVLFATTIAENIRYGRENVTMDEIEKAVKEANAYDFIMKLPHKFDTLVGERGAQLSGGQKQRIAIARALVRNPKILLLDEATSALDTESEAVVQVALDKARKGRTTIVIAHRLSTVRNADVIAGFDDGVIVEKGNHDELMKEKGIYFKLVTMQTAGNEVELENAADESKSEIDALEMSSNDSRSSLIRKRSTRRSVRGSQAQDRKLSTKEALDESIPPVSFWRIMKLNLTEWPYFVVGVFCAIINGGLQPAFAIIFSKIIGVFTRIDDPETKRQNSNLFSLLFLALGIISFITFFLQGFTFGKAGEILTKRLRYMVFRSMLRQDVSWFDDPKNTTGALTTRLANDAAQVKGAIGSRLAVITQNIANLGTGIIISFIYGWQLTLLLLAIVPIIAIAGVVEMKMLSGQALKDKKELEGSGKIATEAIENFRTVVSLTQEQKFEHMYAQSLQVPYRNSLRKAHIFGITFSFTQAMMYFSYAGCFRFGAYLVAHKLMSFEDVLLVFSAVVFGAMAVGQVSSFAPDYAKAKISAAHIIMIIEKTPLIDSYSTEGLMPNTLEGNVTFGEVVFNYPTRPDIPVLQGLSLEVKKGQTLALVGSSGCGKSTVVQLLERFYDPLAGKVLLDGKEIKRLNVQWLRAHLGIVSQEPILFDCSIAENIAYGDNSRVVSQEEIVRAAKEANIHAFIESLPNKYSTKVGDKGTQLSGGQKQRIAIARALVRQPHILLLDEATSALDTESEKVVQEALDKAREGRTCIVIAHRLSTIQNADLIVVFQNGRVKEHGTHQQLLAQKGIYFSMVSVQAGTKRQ
Outline: (§2)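 PAR and MDR cells at 2 × 10^6 cells/mL in serum-free McCoy's 5A. Compound given 10 min at room temperature, then rhodamine-123 (5.2 μM final) for 20 min at 37 °C. Washed twice, resuspended in PBS, mean FL-1 read by flow cytometry. FAR = (MDR treated/untreated)/(PAR treated/untreated). Verapamil 20 μM positive control, DMSO 2% solvent control.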

L5178Y [3] = assay: Reversal of multidrug resistance in multidrug resistant mouse L5178Y cells transfected with human ABCB1 assessed as reduction in cell viability incubated for 72 hrs by MTT assay; format: functional, cell-based; outline: as §1
[4] = Resistance ratio of IC50 for antiproliferative activity against multidrug resistant mouse L5178Y cells transfected with human ABCB1 to IC50 for antiproliferative activity against mouse L5178Y cells; format: functional
Outline: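 RR = IC50(MDR)/IC50(PAR), IC50s from the 72 h MTT assay: 2-fold dilutions from 100 μM, 6 × 10^3 cells/well, triplicate. Collateral sensitivity taken as RR < 0.5; RR < 1 counted as selectivity toward resistant cells.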

[5] = molecular target: T1, ATP-dependent translocase ABCB1; assay: Modulation of human P-gp transfected in mouse L5178Y cells assessed as change in Rhodamine-123 efflux by measuring fluorescence activity ratio at 20 uM pretreated for 10 mins followed by Rhodamine-123 challenge for 20 mins by flow cytometry relative to parental mouse L5178Y cells; format: cell-based; conditions: 0.5 h, time 30 min
[6] = molecular target: T1, ATP-dependent translocase ABCB1; assay: Modulation of human P-gp transfected in mouse L5178Y cells assessed as change in Rhodamine-123 efflux by measuring fluorescence activity ratio at 0.2 uM pretreated for 10 mins followed by Rhodamine-123 challenge for 20 mins by flow cytometry relative to parental mouse L5178Y cells; format: cell-based; conditions: 0.5 h, time 30 min; outline: as §2
L5178Y [7] = assay: Synergistic antiproliferative activity against multidrug resistant mouse L5178Y cells transfected with human ABCB1 assessed as combination index incubated for 72 hrs in presence of doxorubicin by MTT assay; format: functional
Outline: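 Checkerboard in MDR cells, 6 × 10^3 cells/well. Doxorubicin in serial dilutions from 8.6 μM, crossed with modifier dilutions whose start level was set from its IC50. 72 h at 37 °C under CO2, growth read by MTT. Curves fitted by the median-effect equation; CI reported at 50% inhibition, mean ± SD.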

SMILES | Ratio [2] | Ratio [5] | Ratio [6] | pIC50 (L5178Y [1]) | pIC50 (L5178Y [3]) | Ratio [4] | CI (L5178Y [7])
C=C1CC[C@@H]2[C@](C)(COC(C)=O)[C@H](OC(C)=O)CC[C@@]2(C)[C@@H]1C/C=C1/C(=O)OC[C@H]1OC(C)=O | 1.95 | 38.65 | – | 4.88 | 4.72 | 1.45 | –
C=C1CC[C@@H]2[C@](C)(COC(C)=O)[C@H](OC(C)=O)CC[C@@]2(C)[C@@H]1C[C@H](NNC(=S)Nc1cccc2ccccc12)C1=CCOC1=O | 14.29 | 33.46 | – | 4.28 | 4.29 | 0.97 | –
C=C1CC[C@@H]2[C@](C)(COC(C)=O)[C@H](OC(C)=O)CC[C@@]2(C)[C@@H]1C[C@H](NNC(=S)Nc1ccccc1)C1=CCOC1=O | 7.9 | 55.07 | – | 4.29 | < 4.00 | – | –
C=C1CC[C@@H]2[C@](C)(COC(C)=O)[C@H](OC(C)=O)CC[C@@]2(C)[C@@H]1C[C@H](NNC(=S)Nc1ccc([N+](=O)[O-])cc1)C1=CCOC1=O | 27.27 | 51.95 | – | 4.79 | 4.26 | 3.4 | –
C=C1CC[C@@H]2[C@](C)(COC(C)=O)[C@H](OC(C)=O)CC[C@@]2(C)[C@@H]1C[C@H](NNC(=S)Nc1ccccc1C)C1=CCOC1=O | 1.06 | 37.12 | – | 4.25 | 4.09 | 1.42 | –
C=C1CC[C@@H]2[C@](C)(COC(C)=O)[C@H](OC(C)=O)CC[C@@]2(C)[C@@H]1C[C@H](NNC(=S)NC(C)(C)C)C1=CCOC1=O | 1.2 | 43.52 | – | 4.22 | 4.27 | 0.9 | –
C=C1CC[C@@H]2[C@](C)(COC(C)=O)[C@H](OC(C)=O)CC[C@@]2(C)[C@@H]1C[C@H](NNC(=S)Nc1ccccc1F)C1=CCOC1=O | 1.03 | 79.33 | – | 4.28 | 4.15 | 1.33 | –
C=C1CC[C@@H]2[C@](C)(COC(C)=O)[C@H](OC(C)=O)CC[C@@]2(C)[C@@H]1C[C@H](NNC(=S)NCc1ccccc1)C1=CCOC1=O | 1.71 | 57.14 | – | 4.17 | 4.17 | 1.01 | –
C=C1CC[C@@H]2[C@](C)(COC(C)=O)[C@H](OC(C)=O)CC[C@@]2(C)[C@@H]1C[C@H](NNC(=S)N(C)C)C1=CCOC1=O | 58.18 | 61.3 | – | 4.54 | 4.39 | 1.4 | –
C=C1CC[C@@H]2[C@](C)(COC(C)=O)[C@H](OC(C)=O)CC[C@@]2(C)[C@@H]1C[C@H](NNC(=S)Nc1ccc(CC)cc1)C1=CCOC1=O | 61.3 | 79.48 | – | 4.41 | < 4.00 | – | –
C=C1CC[C@@H]2[C@](C)(COC(C)=O)[C@H](OC(C)=O)CC[C@@]2(C)[C@@H]1C[C@H](NNC(=S)NCc1ccco1)C1=CCOC1=O | 1.27 | 31.12 | – | 4.30 | 4.15 | 1.43 | –
C=C1CC[C@@H]2[C@](C)(COC(C)=O)[C@H](OC(C)=O)CC[C@@]2(C)[C@@H]1C[C@H](NNC(=S)NC)C1=CCOC1=O | 0.88 | 41.85 | – | 4.35 | 4.29 | 1.16 | –
C=C1CC[C@@H]2[C@](C)(COC(C)=O)[C@H](OC(C)=O)CC[C@@]2(C)[C@@H]1C[C@H](NNC(=S)NC1CCCCC1)C1=CCOC1=O | 18.13 | 64.94 | – | 4.12 | 4.17 | 0.89 | –
C=C1CC[C@@H]2[C@](C)(COC(C)=O)[C@H](OC(C)=O)CC[C@@]2(C)[C@@H]1C[C@H](NNC(=S)NCCN1CCOCC1)C1=CCOC1=O | 1.37 | 50.23 | – | 4.21 | 4.23 | 0.96 | –
C=C1CC[C@@H]2[C@](C)(COC(C)=O)[C@H](OC(C)=O)CC[C@@]2(C)[C@@H]1C[C@H](NNc1ccc(Br)cn1)C1=CCOC1=O | 16.12 | – | 2.34 | 4.69 | 4.92 | 0.58 | 0.21
C=C1CC[C@@H]2[C@](C)(CO)[C@H](O)CC[C@@]2(C)[C@@H]1C/C=C1/C(=O)OC[C@H]1O [ANDROGRAPHOLIDE] | 0.96 | 0.82 | – | 4.84 | 4.83 | 1.03 | <1
COc1cccc2c1C(=O)c1c(O)c3c(c(O)c1C2=O)C[C@@](O)(C(=O)CO)C[C@@H]3O[C@H]1C[C@H](N)[C@H](O)[C@H](C)O1 [DOXORUBICIN] | – | – | – | 7.15 | 5.17 | 95.43 | –

More lines, main results first:

Ratio [2] | Ratio [5] | Ratio [6] | SMILES | pIC50 (L5178Y [1]) | pIC50 (L5178Y [3]) | Ratio [4] | CI (L5178Y [7])
3.36 | – | 1.56 | C=C1CC[C@@H]2[C@](C)(COC(C)=O)[C@H](OC(C)=O)CC[C@@]2(C)[C@@H]1C[C@H](NNC(=O)c1ccc(Cl)cc1)C1=CCOC1=O | 4.85 | 5.04 | 0.64 | <1
4.28 | – | 2.32 | C=C1CC[C@@H]2[C@](C)(COC(C)=O)[C@H](OC(C)=O)CC[C@@]2(C)[C@@H]1C[C@H](NNC(=O)c1ccco1)C1=CCOC1=O | 4.96 | 4.82 | 1.38 | <1
0.48 | – | 0.48 | C=C1CC[C@@H]2[C@](C)(COC(C)=O)[C@H](OC(C)=O)CC[C@@]2(C)[C@@H]1C[C@H](NNC(=O)c1ccc(N)cc1)C1=CCOC1=O | 4.91 | 5.26 | 0.44 | <1
18.86 | 60.26 | – | C=C1CC[C@@H]2[C@](C)(COC(C)=O)[C@H](OC(C)=O)CC[C@@]2(C)[C@@H]1C[C@H](NNC(=S)Nc1ccc(C)cc1)C1=CCOC1=O | 4.44 | 4.32 | 1.31 | –
2.27 | – | 0.37 | C=C1CC[C@@H]2[C@](C)(COC(C)=O)[C@H](OC(C)=O)CC[C@@]2(C)[C@@H]1C[C@H](NNC(=O)c1ccc(C(F)(F)F)cc1)C1=CCOC1=O | 5.17 | 4.93 | 1.75 | <1
5.19 | – | 1.63 | C=C1CC[C@@H]2[C@](C)(COC(C)=O)[C@H](OC(C)=O)CC[C@@]2(C)[C@@H]1C[C@@H](NNC(=O)c1ccc(C(F)(F)F)cc1)C1=CCOC1=O | 4.85 | 4.82 | 1.08 | <1
0.32 | – | 0.49 | C=C1CC[C@@H]2[C@](C)(COC(C)=O)[C@H](OC(C)=O)CC[C@@]2(C)[C@@H]1C[C@H](NNC(=O)c1cccnc1)C1=CCOC1=O | 4.90 | 4.93 | 0.94 | <1
1.21 | 64.99 | – | C=C1CC[C@@H]2[C@](C)(COC(C)=O)[C@H](OC(C)=O)CC[C@@]2(C)[C@@H]1C[C@H](NNC(=O)OCc1ccc(OC)cc1)C1=CCOC1=O | 4.75 | 4.63 | 1.32 | <1
1.89 | – | 0.54 | C=C1CC[C@@H]2[C@](C)(COC(C)=O)[C@H](OC(C)=O)CC[C@@]2(C)[C@@H]1C[C@H](NNC(=O)c1cccs1)C1=CCOC1=O | 4.81 | 4.83 | 0.96 | <1
